Reference: ChEMBL document CHEMBL4673384, “Studying Histone Deacetylase Inhibition and Apoptosis Induction of Psammaplin A Monomers with Modified Thiol Group” (ACS Med Chem Lett, 2021)
pIC50: −log10 of the molar value. Activity calls are given as the source filed them. The rule behind the calls is not given here.

Experiments:
[1] = Toxicity in mouse LL/2 cells inoculated C57BL/6J mouse assessed as effect on body weight by measuring end body weight at 100 mg/kg, ip administered for 12 days and measured for every 2 days (reference value: 17.8 +/- 0.7 g); type: organism-based; conditions: in vivo, 288 h, time 12 day
[2] = molecular target: T1, Protein deacetylase HDAC6 (Homo sapiens, UniProt Q9UBN7); test: Inhibition of recombinant full length C-terminal FLAG-tagged human HDAC6 expressed in baculovirus infected Sf9 cells using Boc-Lys(Ac)-AMC as substrate preincubated for 15 mins followed by substrate addition and measured after 60 mins by fluorescence based assay
T1 sequence (Q9UBN7 whole entry): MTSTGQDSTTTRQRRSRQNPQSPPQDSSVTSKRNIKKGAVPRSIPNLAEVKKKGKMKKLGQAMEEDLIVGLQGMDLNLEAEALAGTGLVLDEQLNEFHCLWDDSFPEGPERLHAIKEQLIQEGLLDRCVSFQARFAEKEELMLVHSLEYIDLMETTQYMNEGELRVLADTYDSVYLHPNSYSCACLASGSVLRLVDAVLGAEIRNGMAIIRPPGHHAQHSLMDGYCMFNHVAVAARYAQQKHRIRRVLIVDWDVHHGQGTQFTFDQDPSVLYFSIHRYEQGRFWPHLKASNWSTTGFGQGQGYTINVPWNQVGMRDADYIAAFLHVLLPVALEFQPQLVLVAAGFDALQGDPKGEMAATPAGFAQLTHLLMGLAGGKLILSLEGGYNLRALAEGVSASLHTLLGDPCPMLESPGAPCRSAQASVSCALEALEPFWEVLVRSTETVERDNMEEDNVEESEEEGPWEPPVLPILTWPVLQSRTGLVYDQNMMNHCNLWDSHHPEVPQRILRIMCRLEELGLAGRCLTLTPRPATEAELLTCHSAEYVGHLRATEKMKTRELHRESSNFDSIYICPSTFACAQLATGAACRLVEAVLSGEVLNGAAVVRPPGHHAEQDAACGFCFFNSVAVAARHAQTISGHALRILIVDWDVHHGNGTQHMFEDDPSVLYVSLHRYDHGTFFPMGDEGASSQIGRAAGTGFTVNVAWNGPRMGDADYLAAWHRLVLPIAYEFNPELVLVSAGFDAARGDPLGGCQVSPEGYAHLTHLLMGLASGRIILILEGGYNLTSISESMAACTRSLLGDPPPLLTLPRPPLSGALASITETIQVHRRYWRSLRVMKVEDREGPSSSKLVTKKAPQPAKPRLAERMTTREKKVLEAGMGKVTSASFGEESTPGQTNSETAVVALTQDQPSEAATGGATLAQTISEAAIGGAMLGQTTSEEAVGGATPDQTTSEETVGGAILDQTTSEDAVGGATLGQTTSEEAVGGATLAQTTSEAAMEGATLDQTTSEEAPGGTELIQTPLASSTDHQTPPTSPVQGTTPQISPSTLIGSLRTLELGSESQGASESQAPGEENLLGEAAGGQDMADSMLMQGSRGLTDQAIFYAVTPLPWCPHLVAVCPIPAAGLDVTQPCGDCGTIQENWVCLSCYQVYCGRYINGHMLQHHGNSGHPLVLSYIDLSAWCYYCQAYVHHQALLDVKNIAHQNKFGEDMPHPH

MCF7 = test: Antiproliferative activity against human MCF7 cells assessed as cell growth inhibition incubated for 96 hrs by MTT assay; type: functional
[3] = Toxicity in mouse LL/2 cells inoculated C57BL/6J mouse assessed as effect on body weight by measuring initial body weight at 100 mg/kg, ip administered for 12 days and measured for every 2 days (reference value: 18.6 +/- 0.8 g); type: organism-based; conditions: in vivo, 288 h, time 12 day
A549 = test: Antiproliferative activity against human A549 cells assessed as cell growth inhibition incubated for 96 hrs by MTT assay; type: functional
[4] = molecular target: Histone deacetylase 3/Nuclear receptor corepressor 2 (HDAC3/NCoR2) (Homo sapiens, UniProt O15379); test: Inhibition of C-terminal His-tagged recombinant human HDAC3 (1 to 428 residues)/N-terminal GST-tagged recombinant human NCoR2 (395 to 489 residues) co-expressed in baculovirus infected Sf9 cells using Boc-Lys(Ac)-AMC as substrate preincubated for 15 mins followed by substrate addition and measured after 60 mins by fluorescence based assay
Sequence of Histone deacetylase 3/Nuclear receptor corepressor 2 (HDAC3/NCoR2) (O15379 whole entry, the tested form may be a part): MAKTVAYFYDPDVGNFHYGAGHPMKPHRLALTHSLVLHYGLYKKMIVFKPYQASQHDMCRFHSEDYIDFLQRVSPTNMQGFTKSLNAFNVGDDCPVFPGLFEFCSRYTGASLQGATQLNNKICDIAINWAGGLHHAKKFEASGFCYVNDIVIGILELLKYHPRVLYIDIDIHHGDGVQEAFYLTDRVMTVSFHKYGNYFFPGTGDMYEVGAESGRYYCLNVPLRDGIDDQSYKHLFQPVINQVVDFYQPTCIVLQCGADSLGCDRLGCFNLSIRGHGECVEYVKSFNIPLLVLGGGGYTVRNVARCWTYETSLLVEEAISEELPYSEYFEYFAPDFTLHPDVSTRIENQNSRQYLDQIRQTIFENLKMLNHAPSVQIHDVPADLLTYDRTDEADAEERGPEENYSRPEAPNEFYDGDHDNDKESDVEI
Sequence of Histone deacetylase 3/Nuclear receptor corepressor 2 (HDAC3/NCoR2) (Q9Y618 whole entry, further chain, the tested form may be a part): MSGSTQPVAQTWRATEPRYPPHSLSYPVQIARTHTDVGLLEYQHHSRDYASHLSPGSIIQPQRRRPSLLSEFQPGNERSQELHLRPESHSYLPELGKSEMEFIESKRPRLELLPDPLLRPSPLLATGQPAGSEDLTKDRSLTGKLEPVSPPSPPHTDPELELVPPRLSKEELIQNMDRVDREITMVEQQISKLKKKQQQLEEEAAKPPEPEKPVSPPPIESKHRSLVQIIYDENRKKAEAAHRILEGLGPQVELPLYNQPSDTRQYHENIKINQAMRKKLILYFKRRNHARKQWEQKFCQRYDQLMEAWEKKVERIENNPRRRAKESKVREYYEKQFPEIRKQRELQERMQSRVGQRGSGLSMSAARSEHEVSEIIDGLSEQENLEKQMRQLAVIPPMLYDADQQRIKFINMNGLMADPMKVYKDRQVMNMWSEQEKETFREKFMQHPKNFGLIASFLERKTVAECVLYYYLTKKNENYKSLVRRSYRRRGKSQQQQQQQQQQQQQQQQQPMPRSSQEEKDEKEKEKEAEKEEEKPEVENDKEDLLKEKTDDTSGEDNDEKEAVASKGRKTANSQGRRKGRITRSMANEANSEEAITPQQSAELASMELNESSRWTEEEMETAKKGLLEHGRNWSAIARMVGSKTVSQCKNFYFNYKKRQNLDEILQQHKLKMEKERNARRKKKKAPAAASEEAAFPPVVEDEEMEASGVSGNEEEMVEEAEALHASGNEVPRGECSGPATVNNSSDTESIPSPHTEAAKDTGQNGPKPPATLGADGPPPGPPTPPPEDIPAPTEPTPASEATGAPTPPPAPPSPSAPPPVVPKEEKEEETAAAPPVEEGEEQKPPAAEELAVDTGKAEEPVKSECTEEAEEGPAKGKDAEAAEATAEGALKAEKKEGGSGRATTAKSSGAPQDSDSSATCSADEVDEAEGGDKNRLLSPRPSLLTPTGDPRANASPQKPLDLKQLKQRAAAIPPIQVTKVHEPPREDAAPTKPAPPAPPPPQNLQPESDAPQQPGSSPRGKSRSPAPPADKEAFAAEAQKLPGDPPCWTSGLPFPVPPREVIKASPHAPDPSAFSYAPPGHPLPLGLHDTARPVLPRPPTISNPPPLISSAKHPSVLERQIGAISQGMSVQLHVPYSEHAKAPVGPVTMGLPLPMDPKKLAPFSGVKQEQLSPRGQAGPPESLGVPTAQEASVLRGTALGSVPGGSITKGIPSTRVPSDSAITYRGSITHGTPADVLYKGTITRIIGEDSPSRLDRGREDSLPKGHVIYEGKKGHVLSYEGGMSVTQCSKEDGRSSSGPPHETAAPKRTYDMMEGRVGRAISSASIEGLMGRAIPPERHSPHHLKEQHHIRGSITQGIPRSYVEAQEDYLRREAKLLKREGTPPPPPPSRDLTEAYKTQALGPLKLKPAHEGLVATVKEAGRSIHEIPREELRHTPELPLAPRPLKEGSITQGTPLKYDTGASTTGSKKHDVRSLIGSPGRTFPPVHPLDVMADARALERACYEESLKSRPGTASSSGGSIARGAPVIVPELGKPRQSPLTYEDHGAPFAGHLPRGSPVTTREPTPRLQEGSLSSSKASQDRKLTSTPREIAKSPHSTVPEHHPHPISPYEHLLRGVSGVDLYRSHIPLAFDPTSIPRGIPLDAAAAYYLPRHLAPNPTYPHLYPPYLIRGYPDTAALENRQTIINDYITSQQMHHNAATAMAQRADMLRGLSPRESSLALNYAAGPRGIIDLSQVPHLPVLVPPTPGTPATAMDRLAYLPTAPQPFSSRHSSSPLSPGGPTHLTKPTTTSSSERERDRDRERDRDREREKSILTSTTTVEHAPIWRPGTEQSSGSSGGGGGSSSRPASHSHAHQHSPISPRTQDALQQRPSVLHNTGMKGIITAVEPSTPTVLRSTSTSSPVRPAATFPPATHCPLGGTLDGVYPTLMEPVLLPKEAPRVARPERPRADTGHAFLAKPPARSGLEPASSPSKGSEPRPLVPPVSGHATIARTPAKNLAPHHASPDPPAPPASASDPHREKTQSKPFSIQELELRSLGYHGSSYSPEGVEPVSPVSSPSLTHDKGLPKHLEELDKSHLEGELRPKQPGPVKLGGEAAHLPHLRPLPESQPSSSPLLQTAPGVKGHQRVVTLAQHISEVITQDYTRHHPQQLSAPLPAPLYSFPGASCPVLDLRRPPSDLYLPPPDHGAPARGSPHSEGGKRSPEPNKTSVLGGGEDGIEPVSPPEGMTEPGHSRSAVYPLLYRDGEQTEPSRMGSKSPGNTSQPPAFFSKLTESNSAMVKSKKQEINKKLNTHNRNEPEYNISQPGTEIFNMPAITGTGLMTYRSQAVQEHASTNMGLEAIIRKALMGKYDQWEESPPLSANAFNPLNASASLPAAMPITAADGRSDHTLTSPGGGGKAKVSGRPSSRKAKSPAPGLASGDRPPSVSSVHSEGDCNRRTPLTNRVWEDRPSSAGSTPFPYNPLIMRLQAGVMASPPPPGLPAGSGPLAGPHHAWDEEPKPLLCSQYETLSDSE

HCT-116 = test: Antiproliferative activity against human HCT-116 cells assessed as cell growth inhibition incubated for 96 hrs by MTT assay; type: functional
[5] = Antitumor activity against mouse LL/2 cells inoculated in C57BL/6J mouse assessed as reduction of tumor weight at 100 mg/kg, ip administered for 12 days and measured at day 14 (reference value: 1.2 +/- 0.3 g); type: functional, Lewis lung carcinoma; conditions: time 12 day
[6] = Antiproliferative activity against mouse LL/2 cells assessed as cell growth inhibition incubated for 96 hrs by MTT assay; type: functional, Lewis lung carcinoma
HL-60 [7] = test: Growth inhibition of human HL-60 cells after 72 hrs by trypan blue dye based assay; type: functional
In short: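 HL-60 leukemia cells were exposed to compound for 72 h. Growth inhibition is reported as IG50 (half the growth inhibition concentration), as means plus SD of three independent experiments.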

Histone deacetylase 2 [8] = molecular target: T2, Histone deacetylase 2 (Homo sapiens, UniProt Q92769); test: Inhibition of recombinant full length C-terminal FLAG-tagged human HDAC2 expressed in baculovirus infected Sf9 cells using Boc-Lys(Ac)-AMC as substrate preincubated for 15 mins followed by substrate addition and measured after 60 mins by fluorescence based assay
T2 sequence (Q92769 whole entry): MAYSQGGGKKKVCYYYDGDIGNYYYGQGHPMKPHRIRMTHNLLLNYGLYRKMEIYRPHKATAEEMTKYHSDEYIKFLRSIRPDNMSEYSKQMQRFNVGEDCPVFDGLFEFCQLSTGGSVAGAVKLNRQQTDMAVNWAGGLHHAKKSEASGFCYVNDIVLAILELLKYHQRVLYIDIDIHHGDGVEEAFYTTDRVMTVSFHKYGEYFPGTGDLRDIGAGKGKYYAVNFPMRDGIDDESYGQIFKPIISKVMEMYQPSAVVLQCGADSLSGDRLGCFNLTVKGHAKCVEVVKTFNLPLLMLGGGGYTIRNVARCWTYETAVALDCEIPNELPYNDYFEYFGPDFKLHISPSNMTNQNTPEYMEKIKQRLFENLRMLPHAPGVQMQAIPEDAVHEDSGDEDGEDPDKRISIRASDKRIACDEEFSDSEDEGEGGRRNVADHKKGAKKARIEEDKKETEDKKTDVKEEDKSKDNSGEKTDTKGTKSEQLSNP

[9] = Antitumor activity against mouse LL/2 cells inoculated in C57BL/6J mouse assessed as tumor growth inhibition at 100 mg/kg, ip administered for 12 days; type: functional, Lewis lung carcinoma; set-up: scale not given: the % may be the effect or the level left; conditions: time 12 day
Histone deacetylase 1 [10] = molecular target: T3, Histone deacetylase 1 (Homo sapiens, UniProt Q13547); test: Inhibition of recombinant full length C-terminal FLAG/His-tagged human HDAC1 expressed in baculovirus infected Sf9 cells using Boc-Lys(Ac)-AMC as substrate preincubated for 15 mins followed by substrate addition and measured after 60 mins by fluorescence based assay
T3 sequence (Q13547 whole entry): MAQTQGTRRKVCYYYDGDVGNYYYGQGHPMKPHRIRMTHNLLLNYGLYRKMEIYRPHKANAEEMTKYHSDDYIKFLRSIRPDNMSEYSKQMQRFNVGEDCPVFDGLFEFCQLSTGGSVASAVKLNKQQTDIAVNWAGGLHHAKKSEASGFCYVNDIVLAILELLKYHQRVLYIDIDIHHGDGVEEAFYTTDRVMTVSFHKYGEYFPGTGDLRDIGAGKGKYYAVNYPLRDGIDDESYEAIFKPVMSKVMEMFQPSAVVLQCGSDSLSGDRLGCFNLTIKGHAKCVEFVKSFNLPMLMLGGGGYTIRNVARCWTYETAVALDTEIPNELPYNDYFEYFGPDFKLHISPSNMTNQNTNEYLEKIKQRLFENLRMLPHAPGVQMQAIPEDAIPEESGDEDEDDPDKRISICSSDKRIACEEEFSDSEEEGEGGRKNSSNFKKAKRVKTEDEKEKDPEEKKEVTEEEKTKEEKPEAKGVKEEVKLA

HL-60 [11] = test: Induction of apoptosis in human HL-60 cells assessed as early apoptotic cells at 2 uM incubated for 24 hrs by propidium iodide and annexin-V FITC staining based FACS analysis (reference value: 2.8 %); type: functional
HL-60 [12] = test: Induction of apoptosis in human HL-60 cells assessed as necrotic cells at 2 uM incubated for 24 hrs by propidium iodide and annexin-V FITC staining based FACS analysis (reference value: 0.3 %); type: functional
[13] = molecular target: T4, Protein deacetylase HDAC6 (Homo sapiens) (UniProt Q9UBN7); test: Inhibition of HDAC6 in human HL-60 cells assessed as increase in acetylated alpha tubulin level at 0.5 uM after 24 hrs by Western blot analysis; type: cell-based
T4 sequence (whole entry): T1 sequence (Q9UBN7 whole entry)
In short: (§1)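 Compound given to HL-60 cells for 24 h at the stated concentrations, then lysed. Acetyl-histone H3 and acetyl-α-tubulin levels were read by Western blot, with total H3, α-tubulin or β-actin as references.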

HL-60 [14] = test: Induction of apoptosis in human HL-60 cells assessed as late apoptotic cells at 2 uM incubated for 24 hrs by propidium iodide and annexin-V FITC staining based FACS analysis (reference value: 4.8 %); type: functional
HL-60 [15] = test: Induction of apoptosis in human HL-60 cells assessed as early apoptotic cells at 20 uM incubated for 24 hrs by propidium iodide and annexin-V FITC staining based FACS analysis (reference value: 2.0 %); type: functional
Histone deacetylase 1 [16] = molecular target: T3, Histone deacetylase 1; test: Inhibition of HDAC1 in human HL-60 cells assessed as increase in Ac-H3 level at 2 uM incubated for 24 hrs by Western blot analysis; type: cell-based; in short: as §1
HL-60 [17] = test: Induction of apoptosis in human HL-60 cells assessed as viable cells at 40 uM incubated for 24 hrs by propidium iodide and annexin-V FITC staining based FACS analysis (reference value: 96.3 %); type: functional; conditions: read-out: Activity
HL-60 [18] = test: Induction of apoptosis in human HL-60 cells assessed as cleavage of caspase-3 at 20 uM after 24 hrs Western blot analysis; type: functional, cell-based
In short: (§2)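 HL-60 cells were treated for 24 h at the indicated concentrations, then analysed by Western blot. Blots were probed for cleavage of PARP and caspase-3, -8 and -9. Ac-H3, Ac-α-tubulin and β-actin were also detected, with β-actin as the loading reference.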

[19] = molecular target: Histone deacetylase 3 (Homo sapiens) (UniProt O15379); test: Inhibition of HDAC3 in human HL-60 cells assessed as increase in Ac-H3 level at 20 uM incubated for 24 hrs by Western blot analysis; type: cell-based; in short: as §1
Sequence of Histone deacetylase 3 (Homo sapiens) (O15379 whole entry): as the sequence (O15379 whole entry, the tested form may be a part) above

HL-60 [20] = test: Induction of apoptosis in human HL-60 cells assessed as necrotic cells at 20 uM incubated for 24 hrs by propidium iodide and annexin-V FITC staining based FACS analysis (reference value: 0.1 %); type: functional
HL-60 [21] = test: Induction of apoptosis in human HL-60 cells assessed as late apoptotic cells at 20 uM incubated for 24 hrs by propidium iodide and annexin-V FITC staining based FACS analysis (reference value: 1.7 %); type: functional
Histone deacetylase 2 [22] = molecular target: T2, Histone deacetylase 2; test: Inhibition of HDAC2 in human HL-60 cells assessed as increase in Ac-H3 level at 2 uM incubated for 24 hrs by Western blot analysis; type: cell-based; in short: as §1
HL-60 [23] = test: Induction of apoptosis in human HL-60 cells assessed as cleavage of caspase-8 at 20 uM after 24 hrs Western blot analysis; type: functional, cell-based; in short: as §2
HL-60 [24] = test: Induction of apoptosis in human HL-60 cells assessed as cleavage of PARP at 20 uM after 24 hrs Western blot analysis; type: functional, cell-based; in short: as §2
HL-60 [25] = test: Induction of apoptosis in human HL-60 cells assessed as necrotic cells at 40 uM incubated for 24 hrs by propidium iodide and annexin-V FITC staining based FACS analysis (reference value: 0.1 %); type: functional
HL-60 [26] = test: Induction of apoptosis in human HL-60 cells assessed as late apoptotic cells at 40 uM incubated for 24 hrs by propidium iodide and annexin-V FITC staining based FACS analysis (reference value: 1.7 %); type: functional
HL-60 [27] = test: Induction of apoptosis in human HL-60 cells assessed as cleavage of caspase-9 at 20 uM after 24 hrs Western blot analysis; type: functional, cell-based; in short: as §2
HL-60 [28] = test: Induction of apoptosis in human HL-60 cells assessed as viable cells at 20 uM incubated for 24 hrs by propidium iodide and annexin-V FITC staining based FACS analysis (reference value: 96.3 %); type: functional; conditions: read-out: Activity
HL-60 [29] = test: Induction of apoptosis in human HL-60 cells assessed as early apoptotic cells at 40 uM incubated for 24 hrs by propidium iodide and annexin-V FITC staining based FACS analysis (reference value: 2.0 %); type: functional

Compound	pIC50 [2]	pIC50 [4]	IG50 (HL-60 [7])	pIC50 (Histone deacetylase 2 [8])	pIC50 (Histone deacetylase 1 [10])	Activity (HL-60 [15])	inhibition (Histone deacetylase 1 [16])	viability at 40 µM (HL-60 [17])	Activity (HL-60 [18])	inhibition [19]	Activity (HL-60 [20])	Activity (HL-60 [21])	inhibition (Histone deacetylase 2 [22])	Activity (HL-60 [23])	Activity (HL-60 [24])	Activity (HL-60 [25])	Activity (HL-60 [26])	Activity (HL-60 [27])	viability at 20 µM (HL-60 [28])	Activity (HL-60 [29])	further results
Nc1ccccc1NC(=O)CCCCCCCNC(=O)/C(Cc1ccc(O)c(Br)c1)=N/O	< 6.00	6.77	5.2 µM	< 6.00	< 6.00	–	–	–	–	–	–	–	–	–	–	–	–	–	–	–	Activity [1]: 18.5 g; IG50 (MCF7): 17.9 µM; Activity [3]: 18.6 g; IG50 (A549): 26 µM; IG50 (HCT-116): 11.9 µM; Activity [5]: 0.8 g; IG50 [6]: 12.2 µM; Activity [9]: 36.5%
O=C(CCCCCCC(=O)Nc1ccc([C@H]2O[C@@H](CSc3nc(-c4ccccc4)c(-c4ccccc4)o3)C[C@@H](c3ccc(CO)cc3)O2)cc1)NO [TUBACIN]	–	–	–	–	–	–	–	–	–	–	–	–	–	–	–	–	–	–	–	–	Activity (HL-60 [11]): 3.9%; Activity (HL-60 [12]): 0.8%; inhibition [13]: Active; Activity (HL-60 [14]): 8.8%
Nc1ccccc1NC(=O)CCCCCCNC(=O)/C(Cc1ccc(O)c(Br)c1)=N/O	< 6.00	6.89	14 µM	< 6.00	< 6.00	1.7%	inactive	87.9%	inactive	Active	0.1%	4%	inactive	inactive	inactive	0.6%	8.4%	inactive	94.2%	3.1%	–
Nc1ccccc1NC(=O)CCCCCNC(=O)/C(Cc1ccc(O)c(Br)c1)=N/O	< 6.00	6.74	14.3 µM	< 6.00	< 6.00	1.5%	inactive	85.7%	inactive	Active	0.1%	2.8%	inactive	inactive	inactive	0.4%	10.2%	inactive	95.6%	3.8%	–
